Experimental data taken from EPA's CvTdb concentration-time database.

Legend:
Rat [1] = test: concentration in plasma after dosing; details: 6 h; dosed: 2-Hydroxy-4-methoxybenzophenone; 500 mg/kg; oral; Male; F344
Rat [2] = test: concentration in plasma after dosing; details: 4 h; dosed: 2-Hydroxy-4-methoxybenzophenone; 500 mg/kg; oral; Male; F344
Mouse [3] = test: concentration in plasma after dosing; details: 10 min; dosed: 2-Hydroxy-4-methoxybenzophenone; 250 mg/kg; oral; Male; B6C3F1
Mouse [4] = test: concentration in plasma after dosing; details: 2 h; dosed: 2-Hydroxy-4-methoxybenzophenone; 250 mg/kg; oral; Male; B6C3F1
Mouse [5] = test: concentration in plasma after dosing; details: 10 min; dosed: 2-Hydroxy-4-methoxybenzophenone; 50 mg/kg; iv; Female; B6C3F1
Mouse [6] = test: concentration in plasma after dosing; details: 10 min; dosed: 2-Hydroxy-4-methoxybenzophenone; 50 mg/kg; iv; Male; B6C3F1
Mouse [7] = test: concentration in plasma after dosing; details: 10 min; dosed: 2-Hydroxy-4-methoxybenzophenone; 250 mg/kg; oral; Male; B6C3F1; remark: listed apart in the source
Rat [8] = test: concentration in plasma after dosing; details: 2 min; dosed: Nitrite; 80 mg/kg; oral; Female; F344
Rat [9] = test: concentration in plasma after dosing; details: dosed: Nitrite, 80 mg/kg, oral, Female, F344
Rat [10] = test: concentration in plasma after dosing; details: 10 min; dosed: Nitrite; 80 mg/kg; oral; Female; F344
Rat [11] = test: concentration in plasma after dosing; details: 0.5 h; dosed: Nitrite; 80 mg/kg; oral; Female; F344
Rat [12] = test: concentration in liver after dosing; details: 12 h; dosed: Perfluorooctanoic acid; 12 mg/kg; oral; Male; Harlan Sprague Dawley
Rat [13] = test: concentration in brain after dosing; details: 3 h; dosed: Perfluorooctanoic acid; 80 mg/kg; oral; Female; Harlan Sprague Dawley
Rat [14] = test: concentration in kidney after dosing; details: 24 h; dosed: Perfluorooctanoic acid; 12 mg/kg; oral; Male; Harlan Sprague Dawley
Rat [15] = test: concentration in plasma after dosing; details: 3 h; dosed: Fluorotelomer alcohol 8+2; 12 mg/kg; oral; Male; Harlan Sprague Dawley
Rat [16] = test: concentration in liver after dosing; details: 12 h; dosed: Fluorotelomer alcohol 8+2; 24 mg/kg; oral; Male; Harlan Sprague Dawley
Rat [17] = test: concentration in plasma after dosing; details: dosed: 678-39-7, 40 mg/kg, iv, Male, F344
Rat [18] = test: concentration in plasma after dosing; details: 1 h; dosed: Potassium Perfluorobutane Sulfonate; 4 mg/kg; iv; Female; Harlan Sprague-Dawley
Rat [19] = test: concentration in plasma after dosing; details: dosed: Potassium Perfluorobutane Sulfonate, 4 mg/kg, iv, Male, F344
Rat [20] = test: concentration in plasma after dosing; details: dosed: Potassium Perfluorobutane Sulfonate, 20 mg/kg, oral, Male, Harlan Sprague Dawley
Rat [21] = test: concentration in plasma after dosing; details: 0.75 h; dosed: Potassium Perfluorobutane Sulfonate; 4 mg/kg; iv; Female; Harlan Sprague-Dawley
Rat [22] = test: concentration in plasma after dosing; details: 1 h; dosed: Potassium Perfluorobutane Sulfonate; 4 mg/kg; iv; Male; F344
Rat [23] = test: concentration in plasma after dosing; details: 1.5 h; dosed: Potassium Perfluorobutane Sulfonate; 4 mg/kg; iv; Male; F344
Rat [24] = test: concentration in liver after dosing; details: 3 h; dosed: Potassium Perfluorobutane Sulfonate; 20 mg/kg; oral; Female; Harlan Sprague Dawley
Rat [25] = test: concentration in kidney after dosing; details: 1 h; dosed: Potassium Perfluorobutane Sulfonate; 20 mg/kg; oral; Female; Harlan Sprague Dawley
Rat [26] = test: concentration in plasma after dosing; details: 1.5 h; dosed: Potassium Perfluorobutane Sulfonate; 20 mg/kg; oral; Male; Harlan Sprague Dawley
Rat [27] = test: concentration in plasma after dosing; details: 1 h; dosed: Potassium Perfluorobutane Sulfonate; 4 mg/kg; iv; Male; F344; remark: listed apart in the source
human = test: concentration in expired air after dosing; details: dosed: methyl tert-butyl ether, 15 mg, oral, male
Outline: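 Sampling and analytical methods are those of each source and frequently went unreported. The concentration-versus-time and amount-versus-time points were compiled from published in vivo toxicokinetic studies and two structured collections. Most were digitised from plot screenshots with WebPlotDigitizer, with others copied from tables, in the reported units.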

COc1ccc(C(=O)c2ccccc2)c(O)c1 [2-Hydroxy-4-methoxybenzophenone]
Details | concentration in plasma [µg/mL]
Mouse [3] | 0.0931
Mouse [4] | 0.034
Mouse [5] | 8.41
Mouse [6] | 11.9
Mouse [7] | 0.148
Rat [1] | 0.293
Rat [2] | 0.345

O=N[O-] [Nitrite]
Details | concentration in plasma [µg/mL]
Rat [8] | 2.9
Rat [10] | 15.4
Rat [11] | 30.2

Rat [9]
Details | concentration in plasma [µg/mL]
1 h | 32.7
2 h | 20.6

O=C(O)C(F)(F)C(F)(F)C(F)(F)C(F)(F)C(F)(F)C(F)(F)C(F)(F)F [Perfluorooctanoic acid]
Details | concentration in brain [ng/g] | concentration in kidney [ng/g] | concentration in liver [ng/g] | concentration in plasma [ng/mL]
Rat [12] | – | – | 63300 | –
Rat [13] | 3490 | – | – | –
Rat [14] | – | 28700 | – | –
Rat [15] | – | – | – | 380
Rat [16] | – | – | 1350 | –

Rat [17]
Details | concentration in plasma [ng/mL]
0.5 h | 219000
3 h | 1660
12 h | 28000

O=S(=O)([O-])C(F)(F)C(F)(F)C(F)(F)C(F)(F)F.[K+] [Potassium Perfluorobutane Sulfonate]
Details | concentration in kidney [ng/g] | concentration in liver [ng/g] | concentration in plasma
Rat [18] | – | – | 3410 ng/mL
Rat [21] | – | – | 6450 ng/mL
Rat [22] | – | – | 20200 ng/mL
Rat [23] | – | – | 1740 ng/mL
Rat [24] | – | 8410 | –
Rat [25] | 21100 | – | –
Rat [26] | – | – | 70 µg/mL
Rat [27] | – | – | 17700 ng/mL

concentration in plasma [ng/mL]
Details | 0.25 h | 6 h | 24 h
Rat [19] | 15900 | 47.5 | –
Rat [20] | 24800 | – | 848

CC(C)(C)O [tert-butyl alcohol]
human
Details | concentration in expired air [nmol/L]
0.163 h | 1.334
0.3286 h | 2.062
0.5019 h | 2.062
0.6649 h | 2.197
0.8305 h | 1.982
0.9909 h | 1.774
1.501 h | 1.665
1.995 h | 1.562
2.994 h | 1.49
3.99 h | 1.323
4.991 h | 1.366
5.99 h | 1.242
